FXIIa inh: human FXIIa protease inhibitors, primary screen, biochemical, 1536-well; inhibition, % at 5 µM; Coagulation factor XII (Homo sapiens), P00748; 220,000 compounds, 0.3% hits; AID 800, 2007; purified FXIIa, Boc-QGR-AMC fluorogenic substrate, 2 h; in the data active = inhibition above about 40%;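 also: 0% = enzyme with no compound and 100% = blank without enzyme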
Target sequence (P00748 20-372 limits assumed): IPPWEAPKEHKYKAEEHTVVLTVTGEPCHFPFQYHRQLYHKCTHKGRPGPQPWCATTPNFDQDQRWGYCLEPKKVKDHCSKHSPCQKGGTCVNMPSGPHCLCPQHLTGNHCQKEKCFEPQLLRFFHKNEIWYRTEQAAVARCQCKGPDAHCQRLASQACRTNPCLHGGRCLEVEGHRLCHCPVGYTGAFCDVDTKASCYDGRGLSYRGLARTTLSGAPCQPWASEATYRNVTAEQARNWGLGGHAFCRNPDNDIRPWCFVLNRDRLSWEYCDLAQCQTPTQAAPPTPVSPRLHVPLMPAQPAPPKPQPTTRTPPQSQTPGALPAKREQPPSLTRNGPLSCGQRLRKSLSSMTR
Target sequence (P00748 373-615 limits assumed): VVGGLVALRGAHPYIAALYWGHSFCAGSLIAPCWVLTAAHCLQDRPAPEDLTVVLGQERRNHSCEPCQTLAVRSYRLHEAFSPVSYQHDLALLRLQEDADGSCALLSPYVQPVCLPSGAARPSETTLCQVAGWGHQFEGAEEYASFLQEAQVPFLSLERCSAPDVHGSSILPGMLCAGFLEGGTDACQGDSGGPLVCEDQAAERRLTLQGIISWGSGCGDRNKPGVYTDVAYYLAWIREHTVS
FXIa inh: human FXIa protease inhibitors, primary screen, biochemical, 1536-well; Coagulation factor XI (Homo sapiens), P03951; purified FXIa, Boc-Glu-Ala-Arg-AMC fluorogenic substrate; inhibition, % at 5 µM; 220,000 compounds, 0.14% hits;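 active = inhibition of at least 40%; inactive = inhibition below 40%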;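 also: fluorescence of freed AMC excited at 355 nm; 0% = enzyme without compound and 100% = no enzyme blank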
Calpain2 inh: inhibitors of pig calpain II, primary screen, biochemical, fluorogenic peptide substrate, 1536-well | purified calpain II, 30 min | inhibition, % at 16 µM | 220,000 compounds, 0.37% hits | AID 1236, 2008;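 active = inhibition above about 50%, limit read from the data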
thrombin 1536: human alpha-thrombin inhibitors, primary screen, counter-screen for coagulation protease inhibitor project, biochemical, 1536-well, fluorogenic AMC substrate | Prothrombin (Homo sapiens), P00734 | Boc-VPR-AMC fluorogenic substrate cleavage | inhibition, % at 5 µM | 220,000 compounds, 0.26% hits;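 active = inhibition at or above 40%; inactive = inhibition below 40%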;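 also: 0% = enzyme with no compound and 100% = wells without enzyme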
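System – human alpha-thrombin · Medium – pH 7.5 Tris (50 mM) with NaCl 150 mM, Tween 20 0.05% · Compound – single-point dosing at 5 µM, 0.2% DMSO · Incubation – enzyme reaction carried out at room temperature · Technique – fluorescence of released AMC, ex 355 nm, em 460 nm · Read-out basis – % inhibition of thrombin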
KLK5 inh: human KLK5 protease inhibitors, primary screen, biochemical, 1536-well; AID 873, 2007; 210,000 compounds, 0.59% hits; inhibition, % at 5 µM; Kallikrein-5 (Homo sapiens), Q9Y337; recombinant hK5, fluorogenic AMC substrate cleavage;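 active = inhibition of 40% or more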;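 also: 0% = enzyme controls without compound and 100% = no-enzyme blanks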
* marks the source's active call; other numbers are inactive results; · = no result shown; ! = not active in a repeat. Rows were chosen to be rich in hits. Some 1.4% of all compounds tested hit in one or more screens of this group.

SMILES	FXIIa inh	FXIa inh	Calpain2 inh	thrombin 1536	KLK5 inh
Cc1noc(C)c1COC(=O)CNC(=O)c1cccc(F)c1	12	-2	59*	-3	-1
COc1cccc(C(=O)NNC(=O)CCC(=O)O)c1	-1	-8	-13	-8	-8
Cc1ccc(C)c(NC(=O)CN(C)C(=O)c2nn(C)c(=O)c3ccccc23)c1	4	-3	-5	-3	0
O=C(NCc1cccnc1)C1CCC(CNS(=O)(=O)c2ccc(Cl)cc2)CC1 (centres undefined)	5	-1	55*	0	0
Cc1nn(C)c(Sc2ccccn2)c1[N+](=O)[O-]	3	8	3	-1	1
Cc1ccc(NC(=O)NCCN2C(=O)C3C4C=CC(C4)C3C2=O)cc1 (centres undefined)	2	-2	16	-1	1
N#Cc1nc(-c2ccccc2F)oc1NCc1ccccc1	15	16	-442	14	42*
C=CCn1c(SCc2ccc(OC)cc2)nnc1-c1cccnc1	8	3	5	22	50*
CN(C)c1ccc2c3c(ccc(N(C)C)c13)C(=O)OC2	3	3	12	-6	5
CC(=O)Nc1cccc(N=NN2CCCCC2)c1	13	-2	-2	-2	-1
Cc1ccc2c(c1)c1c3n2CCCNC3CCC1 (centres undefined)	18	-13	18	41*	-26
Cc1ccc(S(=O)(=O)N2CCCC(C(=O)Nc3ccc(C(=O)O)cc3)C2)cc1Cl (centres undefined)	4	-3	-8	-4	-4
COc1cccc(C(=O)NNC(=O)Cc2ccc([N+](=O)[O-])cc2)c1	-8	-11	28	44*	10
Cc1ccc(NC(=O)COC(=O)[C@H](C)NC(N)=O)c(C)c1	6	-2	-25	-3	0
CC(=O)Nc1cc(C(=O)OC(C(=O)c2ccccc2)c2ccccc2)ccc1C (centres undefined)	10	-6	66*	-3	3
O=C(CCCN1C(=O)c2ccccc2C1=O)N1CCC(c2ccccc2)C1 (centres undefined)	-5	-24	51*	-3	13
COc1ccc(N(C(=O)c2ccco2)S(=O)(=O)c2ccccc2)cc1	16	10	7	58*	-4
CCc1cc2c3c(c1)C(C)CC(C)(C)N3C(=O)/C2=C1\SC(=O)NC1=O (centres undefined)	6	-4	57*	-1	18
Cc1cc(NC(=O)COc2ccccc2C)no1	12	-1	-31	-6	2
CCCc1ccc(OC(=O)c2cccs2)cc1	9	4	-3	1	5
O=S(=O)(c1ccc2ccccc2c1)N1C=CC(C(F)(F)F)=NCC1	0	-8	12	-2	3
CSC(=Nc1cccc(C)c1)NC#N	-3	-9	29	-6	-9
CN(C)S(=O)(=O)c1cccc(NC(=O)CCNC(=O)c2ccccc2Cl)c1	6	9	-6	5	-7
C#CCOCCOCCOCCNc1nc(N2CCN(C(=O)Cn3cc(CC(C)O)nn3)CC2)nc(N2CCN(C(=O)[C@H](C)n3cc(CCCN=C(N)N)nn3)CC2)n1 (some centres undefined)	9	3	19	40*	-7
Fc1ccc(SCCc2ccccn2)cc1	40*!	-1	2	-2	-2
SMILES	FXIIa inh	FXIa inh	Calpain2 inh	thrombin 1536	KLK5 inh
CC12CCC(c3c(C(=O)N4CCOCC4)nn(-c4ccccc4)c31)C2(C)C (centres undefined)	40*	31	16	2	41*
CN1CCN(S(=O)C23CC4CC(CC(C4)C2)C3)CC1 (centres undefined)	6	1	-11	-1	4
O=C(NCc1csc(-c2cccs2)n1)C1CCC1	6	-3	-26	-1	-6
COc1cccc(OC)c1-c1nn2c(-c3ccco3)nnc2s1	45*	8	29	38	45*
COc1ccc(C(=O)n2nc(-c3ccccc3)nc2N)cc1OC	10	13	-41	26	41*
CCOCc1cc(=O)[nH]c(SC)n1	6	-2	-3	-2	-1

Assay outcomes (PubChem BioAssay)
